Variants at the floor of the assay were thinned out.
B1: tRNA (parent)
chain: GUUCCGUUGGCGUAAUGGUAACGCGUCUCCCUCCUAAGGAGAAGACUGCGGGUUCGAGUCCCGUACGGAACG

Variants of: B1
Assay: yeast fitness relative to wild type (ratio to wild type); higher = fitter; tRNA-Arg(CCU), competitive growth, 37 C, YPD
Summary of the method: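 The tRNA-Arg(CCU) gene variants were made by chemical synthesis with a 3% per-site mutation rate at 69 sites and inserted at the native genomic locus of Saccharomyces cerevisiae. After pooling, the strains were competed in YPD at 37°C for 24 hours in six parallel replicates. Gene amplicons from the start population and each end population were read by 100-nucleotide paired-end sequencing, and Darwinian fitness relative to wild type was taken from genotype frequency changes. Genotypes needed ≥ 100 starting reads, and estimates < 0.5 were set to 0.5.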

C30U U32A A36U A37U and C30U U32A A36U A37U C62U A69U cannot be ordered by yeast fitness: no more than 0.5 for the first, no more than 0.5 for the second.

Going from C30U U32A A57U to C30U U32G A37G G63A, the yeast fitness falls from 0.692 to no more than 0.5.

C30U U35A C62A and C30U U35A G63C A65C cannot be ordered by yeast fitness: no more than 0.5 for the first, no more than 0.5 for the second.

First: C30U U35A G63C A65U
Second: C30U U47A
The yeast fitness of the first is lower: no more than 0.5 for the first, 0.695 for the second.

C30U U47A C66A and C30U U47A G67C A70U cannot be ordered by yeast fitness: no more than 0.5 for the first, no more than 0.5 for the second.

First: C30U U47C C66U
Second: C30U U47G
The yeast fitness of the first is lower: 0.577 for the first, 0.588 for the second.

Going from C30U U53A to C30U U53G, the yeast fitness falls from 0.672 to 0.618.

Going from C30U U53G A69U to C30U U54A, the yeast fitness rises from no more than 0.5 to 0.561.

First: C30U U54A G63A
Second: C30U U54A G68C
The yeast fitness of the first is higher: 0.704 for the first, no more than 0.5 for the second.

Going from C30U U59A A69C to C30U U59G, the yeast fitness rises from no more than 0.5 to 0.898.

Going from C31A A36C to C31A A36U U53A, the yeast fitness falls from 0.558 to no more than 0.5.

Going from C31A A37C to C31A A37C G58C, the yeast fitness falls from 0.665 to 0.521.

First: C31A A37C U47C G67A
Second: C31A A37G
The yeast fitness of the first is lower: no more than 0.5 for the first, 0.672 for the second.

Compared with C31A A37G A65U, C31A A37G C55U A57G is lower in yeast fitness: 0.629 for the first, 0.531 for the second.

Compared with C31A A37G G38A A40G, C31A A37U C49A is higher in yeast fitness: no more than 0.5 for the first, 0.745 for the second.

Going from C31A A37U G67C to C31A A40C G52A C61A, the yeast fitness falls from 0.575 to 0.528.

C31A A40G A43C G44A and C31A A40G A43G G52C U59G cannot be ordered by yeast fitness: no more than 0.5 for the first, no more than 0.5 for the second.

First: C31A A40U A42G
Second: C31A A40U C46A
The yeast fitness of the first is higher: 0.606 for the first, 0.555 for the second.

Going from C31A A40U C46A A70C to C31A A40U U53G G56C C62G A70C, the yeast fitness falls from 0.626 to no more than 0.5.

First: C31A A42C C46U
Second: C31A A42G A43U G56C
The yeast fitness of the first is higher: 0.592 for the first, no more than 0.5 for the second.

Compared with C31A A42G A57U U59A, C31A A42G G67A A69U is higher in yeast fitness: no more than 0.5 for the first, 0.625 for the second.

First: C31A A42U
Second: C31A A43C
The yeast fitness of the first is higher: 0.909 for the first, 0.832 for the second.

Going from C31A A43C A45C to C31A A43G A65G, the yeast fitness rises from no more than 0.5 to 0.702.

Compared with C31A A43G A70U, C31A A43U G63A A70C is lower in yeast fitness: 0.708 for the first, no more than 0.5 for the second.

Compared with C31A A43U G68U, C31A A45C C62U G63A U64G is lower in yeast fitness: 0.72 for the first, no more than 0.5 for the second.

First: C31A A45U
Second: C31A A45U A70U
The yeast fitness of the first is higher: 1.02 for the first, 0.789 for the second.

First: C31A A57C
Second: C31A A57G
The yeast fitness of the first is lower: 0.544 for the first, 0.777 for the second.

First: C31A A65C G67A
Second: C31A A65U
The yeast fitness of the first is lower: no more than 0.5 for the first, 0.725 for the second.

Going from C31A C33G to C31A C33G A45G G48A, the yeast fitness falls from 0.569 to no more than 0.5.

C31A C33U C55G and C31A C33U G41A C62A cannot be ordered by yeast fitness: no more than 0.5 for the first, no more than 0.5 for the second.

C31A C33U G41C U47C G67C and C31A C34G cannot be ordered by yeast fitness: no more than 0.5 for the first, no more than 0.5 for the second.

Going from C31A C34G A43C C61U to C31A C34U, the yeast fitness rises from no more than 0.5 to 0.555.

First: C31A C34U C61G
Second: C31A C46U
The yeast fitness of the first is lower: 0.609 for the first, 0.947 for the second.

First: C31A C46U G67U
Second: C31A C49G
The yeast fitness of the first is higher: 0.684 for the first, 0.64 for the second.

Going from C31A C49G G56C A70U to C31A C60A A65U, the yeast fitness rises from no more than 0.5 to 0.619.

Compared with C31A C60G, C31A C62A is higher in yeast fitness: 0.516 for the first, 0.6 for the second.

Compared with C31A C66G, C31A G38A C46U A69U is lower in yeast fitness: 0.615 for the first, no more than 0.5 for the second.

Going from C31A G38C A43C C46G to C31A G38C G44A A65G, the yeast fitness falls from 0.672 to 0.534.

C31A G39A G48A C61U A65C and C31A G39A U47A G68C cannot be ordered by yeast fitness: 0.5 for the first, no more than 0.5 for the second.

C31A G39C C66U and C31A G44A A57G A65C A70U cannot be ordered by yeast fitness: no more than 0.5 for the first, no more than 0.5 for the second.

C31A G44A C55G A70G and C31A G44C G63A cannot be ordered by yeast fitness: no more than 0.5 for the first, no more than 0.5 for the second.

Going from C31A G48A C66U to C31A G50C, the yeast fitness falls from 0.646 to 0.566.

First: C31A G51A
Second: C31A G51A G58C
The yeast fitness of the first is higher: 0.603 for the first, 0.561 for the second.

Going from C31A G51C C55G A57U to C31A G56A A65G C66A G68C, the yeast fitness rises from no more than 0.5 to 0.562.

Going from C31A G63C G67C to C31A G67C, the yeast fitness rises from no more than 0.5 to 0.846.

First: C31A G67U
Second: C31A G68U A69C
The yeast fitness of the first is higher: 0.755 for the first, no more than 0.5 for the second.

C31A U32C C46U and C31A U32C U53C C60G cannot be ordered by yeast fitness: no more than 0.5 for the first, no more than 0.5 for the second.

C31A U35A A36U U47C C66U and C31A U35A C55G G58C cannot be ordered by yeast fitness: no more than 0.5 for the first, no more than 0.5 for the second.

Going from C31A U35C G41A to C31A U47A, the yeast fitness rises from no more than 0.5 to 0.673.

C31A U47C C61A and C31A U53A A65U cannot be ordered by yeast fitness: no more than 0.5 for the first, no more than 0.5 for the second.

Going from C31A U54C U64A to C31A U59G, the yeast fitness rises from no more than 0.5 to 0.771.

C31G A36C G50A C62U G68A A69C and C31G A36C G68A A70C cannot be ordered by yeast fitness: no more than 0.5 for the first, no more than 0.5 for the second.

C31G A36U G39A C62U and C31G A36U G48A A57C cannot be ordered by yeast fitness: no more than 0.5 for the first, no more than 0.5 for the second.

C31G A36U U53C C61A G68A and C31G A37C A70C cannot be ordered by yeast fitness: no more than 0.5 for the first, no more than 0.5 for the second.

Going from C31G A37G G38C A43G G58C to C31G A37U, the yeast fitness rises from no more than 0.5 to 0.728.

Compared with C31G A37U A42U A65C, C31G A40G is higher in yeast fitness: no more than 0.5 for the first, 0.719 for the second.

C31G A40G A45C U47C U53A A70U and C31G A40G A45C U53A cannot be ordered by yeast fitness: no more than 0.5 for the first, no more than 0.5 for the second.

C31G A40G C49U G50C and C31G A40G C49U G50C A70C cannot be ordered by yeast fitness: no more than 0.5 for the first, no more than 0.5 for the second.

First: C31G A40U C60G G67A
Second: C31G A42G
The yeast fitness of the first is lower: no more than 0.5 for the first, 0.721 for the second.

Going from C31G A42U A43C to C31G A43C, the yeast fitness falls from 1.15 to 0.932.

Compared with C31G A43G, C31G A43U C46G A70U is lower in yeast fitness: 0.982 for the first, 0.527 for the second.

First: C31G A43U C46G C62U
Second: C31G A45C C49A
The yeast fitness of the first is lower: no more than 0.5 for the first, 0.807 for the second.

First: C31G A45G U47A
Second: C31G A45G U54C G56U
The yeast fitness of the first is higher: 0.893 for the first, no more than 0.5 for the second.

Going from C31G A45U U47A to C31G A57U A69C A70G, the yeast fitness falls from 0.521 to no more than 0.5.

Compared with C31G A57U A69G, C31G A65C is lower in yeast fitness: 0.774 for the first, 0.691 for the second.

Going from C31G A65G to C31G A69C, the yeast fitness rises from 0.867 to 0.907.

Compared with C31G A69U, C31G A70C is lower in yeast fitness: 0.752 for the first, 0.689 for the second.

First: C31G A70U
Second: C31G C33G
The yeast fitness of the first is higher: 0.938 for the first, 0.565 for the second.

C31G C33G A57C and C31G C33G A57U A65U cannot be ordered by yeast fitness: no more than 0.5 for the first, no more than 0.5 for the second.

C31G C33G G63A and C31G C33G G67A cannot be ordered by yeast fitness: no more than 0.5 for the first, no more than 0.5 for the second.

First: C31G C33G U47A
Second: C31G C33U
The yeast fitness of the first is lower: 0.581 for the first, 0.673 for the second.

First: C31G C33U A37C C61U A65U
Second: C31G C33U A42U
The yeast fitness of the first is lower: no more than 0.5 for the first, 0.649 for the second.

C31G C33U C61U and C31G C33U U53C U54G C55A cannot be ordered by yeast fitness: no more than 0.5 for the first, no more than 0.5 for the second.

Going from C31G C33U U59G C66U G68A to C31G C34A C55U U59C, the yeast fitness falls from 0.543 to no more than 0.5.

Going from C31G C34G A57C to C31G C34G C66A, the yeast fitness falls from 0.685 to 0.568.

Going from C31G C34U to C31G C34U A40C, the yeast fitness falls from 0.626 to 0.526.

C31G C34U A40C C60A C61A G63A and C31G C34U A40C G50A C55G C62A cannot be ordered by yeast fitness: no more than 0.5 for the first, no more than 0.5 for the second.

First: C31G C46U
Second: C31G C46U A65U
The yeast fitness of the first is higher: 0.998 for the first, 0.789 for the second.

First: C31G C49G
Second: C31G C49U U54G
The yeast fitness of the first is higher: 0.753 for the first, no more than 0.5 for the second.

First: C31G C55A A57U U59C C60U
Second: C31G C55G
The yeast fitness of the first is lower: no more than 0.5 for the first, 0.592 for the second.

Going from C31G C55G A65C to C31G C55U, the yeast fitness rises from no more than 0.5 to 0.683.

Going from C31G C61G C62G to C31G C61U, the yeast fitness rises from 0.514 to 0.834.

First: C31G C62A
Second: C31G C66G
The yeast fitness of the first is higher: 0.607 for the first, 0.587 for the second.

Variant C31G G38A C61A G63A A65G has a yeast fitness of no more than 0.5.

Reference: the RNAGym collection of RNA variant scans (doi:10.1126/science.aae0568)
